From ChEMBL document CHEMBL5576116, “Structural modification of the propyl linker of cjoc42 in combination with sulfonate ester and triazole replacements for enhanced gankyrin binding and anti-proliferative activity” (Bioorg Med Chem, 2024) come the findings set out here.

The test system of data set [1] is HuH-6. Briefly: Antiproliferative activity against human HuH-6 cells incubated for 72 hrs by MTT assay. Type of data set: functional, cell-based. The following applies: HuH-6, 72 h. The procedure, abridged: (§1)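 Cells kept in DMEM with 10% FBS and 1% penicillin/streptomycin, seeded at 2.5 x 10^4 cells/well and left 24 h before drug. Exposed to increasing compound concentrations for 72 h at 37 °C, 5% CO2. MTT dye (5.4 mg/mL) added for 3 h at 37 °C, formazan dissolved in DMSO, A570 read. 6–8 replicates per treatment; IC50 from dose–response curves.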
Background: Tetrazolium assays rely on reduction of a dye to a coloured formazan, in cell work by metabolically active cells.

Data set [2] can be described thus: Cytotoxicity against HEK293 cells. Type of data set: toxicity, cell-based. The settings on record: human. The procedure, abridged:
as §1

Another data set has as its system HepG2. In words: Antiproliferative activity against human HepG2 cells incubated for 72 hrs by MTT assay. Type of data set: functional, cell-based. The following applies: HepG2, 72 h.
In data set [3] the test system is HuH-6. In words: Effect on gankyrin protein level in human HuH-6 cells at 0.82 to 3.3 uM incubated for 48 hrs by Western blotting analysis. Type of data set: functional, cell-based. The following applies: dose 0.82-3.3 µM. The procedure, abridged:
(§2)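 HuH6 cells in 10 cm dishes exposed to varying compound concentrations or vehicle (0.25% DMSO final) for 48 h. Harvested in cold PBS, lysed in RIPA plus protease/phosphatase inhibitors for 60 min on ice. 15 μg protein on reducing SDS-PAGE, transferred to PVDF, immunoblotted for p53, Rb and gankyrin with cyclophilin as reference; ECL detection. Run in duplicate.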
In general terms: In western blotting, separated proteins are transferred to a membrane and probed.

Data set [4] has as its system HuH-6. Briefly: Upregulation of p53 protein level in human HuH-6 cells at 0.82 to 3.3 uM incubated for 48 hrs by Western blotting analysis. Type of data set: functional, cell-based. The settings on record: dose 0.82-3.3 µM. The procedure, abridged: as §2
Data set [5] has as its target T1, 26S proteasome non-ATPase regulatory subunit 10 (Homo sapiens) (UniProt O75832).
T1 sequence (whole entry): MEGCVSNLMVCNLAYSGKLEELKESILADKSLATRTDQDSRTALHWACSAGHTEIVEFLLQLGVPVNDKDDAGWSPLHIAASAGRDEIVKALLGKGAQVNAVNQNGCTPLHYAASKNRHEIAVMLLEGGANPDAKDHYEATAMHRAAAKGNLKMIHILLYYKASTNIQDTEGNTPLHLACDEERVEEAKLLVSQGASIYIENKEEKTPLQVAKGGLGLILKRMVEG
In words: Binding affinity to gankyrin in human HuH-6 cells assessed as thermal stability incubated for 5 hrs by CETSA. The class given is cell-based. The procedure, abridged:
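HuH6 cells treated for 5 h with compound or vehicle, 0.25% DMSO final. Harvested cells split into six aliquots heated at 50, 53, 56, 59, 62 or 65 °C. Lysed in RIPA with protease/phosphatase inhibitors, 60 min on ice. 15 μg protein run on reducing SDS-PAGE, blotted to PVDF, probed for gankyrin with β-actin reference, ECL detection. Melt curve mean ± SD, n = 3.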

Data set [6] has as its system HuH-6. In words: Upregulation of Rb protein level in human HuH-6 cells at 0.82 to 3.3 uM incubated for 48 hrs by Western blotting analysis. Type of data set: functional, cell-based. The settings on record: dose 0.82-3.3 µM. The procedure, abridged:
as §2

In data set [7] the test system is HuH-6. Briefly: Induction of cell cycle arrest in human HuH-6 cells assessed as decrease in S phase cells at 3.3 uM incubated for 72 hrs PI/RNAase staining based flow cytometry analysis. The class given is functional. The procedure, abridged: (§3)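 HuH6 cells treated 72 h with compound or vehicle (0.25% DMSO final), harvested in cold PBS, normalized, fixed in 70% ethanol at −20 °C overnight. Pellet stained with PI/RNase for 30 min at 37 °C, then analyzed by flow and imaging cytometry. Mean ± SD, n = 3; one-way ANOVA, P < 0.05 significant.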
On the technique in general: In flow cytometry, cells or beads pass a laser one at a time.

The subject of another data set is Huh-7. Briefly: Antiproliferative activity against human HuH-7 cells incubated for 72 hrs by MTT assay. Type of data set: functional, cell-based. The following applies: Huh-7, 72 h. The procedure, abridged: as §1
For data set [8], the system named is HuH-6. Briefly: Induction of cell cycle arrest in human HuH-6 cells assessed as accumulation of cells at […] phase at 3.3 uM incubated for 72 hrs PI/RNAase staining based flow cytometry analysis. The class given is functional. The procedure, abridged:
as §3

The test system of a further data set is Hep 3B2. Briefly: Antiproliferative activity against human Hep3B cells incubated for 72 hrs by MTT assay. Type of data set: functional, cell-based.

pIC50: −log10 of the molar value. Activity calls are given as the source filed them. No cut-off for these calls is given here. Some results are limits rather than exact numbers.

The pIC50 is the negative decadic logarithm of the IC50, by convention in mol/L. High values mean a low IC50, low ones a high IC50. Regarding `COc1ccc(CNC(=O)NS(=O)(=O)c2ccc(C)cc2)cc1`, the pIC50 with HuH-6 [1] is < 4.30. Still for that read-out and setting: with `O=C(NCCCCNC(=O)c1ccc(C(F)(F)F)cc1)c1ccc(-c2ccccc2)cc1` the figure was < 4.30. Regarding `COC(=O)c1ccc(C(=O)NCCCCNC(=O)c2ccc(C)cc2)cc1`, in the data set on HuH-6 [1], the pIC50 is < 4.30. Still for that read-out and setting: with `COC(=O)c1ccc(-n2cc(CCNC(=O)c3ccc(C)cc3)nn2)cc1` the figure was < 4.30; with `COC(=O)c1ccc(CNC(=O)NS(=O)(=O)c2ccc(C)cc2)cc1`, < 4.30. As for `COC(=O)c1ccc(C(=O)NCCCNC(=O)c2ccc(C(=O)OC)cc2)cc1`, the figures for the pIC50 (in data set [2]; in the data set on HuH-6 [1]) were < 4.30 and 4.70, respectively.

Consider `COC(=O)c1ccc(-n2cc(CNC(=O)c3ccc(C)cc3)nn2)cc1`, for which, in the data set on HuH-6 [1], the pIC50 is < 4.30. With `COC(=O)c1ccc(NC(=O)NS(=O)(=O)c2ccc(C)cc2)cc1`, the pIC50 with HuH-6 [1] was < 4.30. On to `COC(=O)c1ccc(NC(=O)CCC(=O)Nc2ccc(-c3ccccc3)cc2)cc1`, for which, in the data set on HuH-6 [1], the pIC50 was < 4.30. Consider `Cc1ccc(NC(=O)CCC(=O)Nc2ccc(C)cc2)cc1`, for which the pIC50 in the data set with HuH-6 [1] is < 4.30. For the compound `Cc1ccc(C(=O)NCCCCNC(=O)c2ccc(C)cc2)cc1`, the pIC50 in the data set on HuH-6 [1] is < 4.30.

With `COc1ccc(C(=O)NCCCNC(=O)c2ccc(-c3ccccc3)cc2)cc1`, the negative logarithm of the IC50 (pIC50) in data set [2] was 5.48; in the data set on HuH-6 [1], 5.62. `COC(=O)c1ccc(NC(=O)Nc2ccc(C)cc2)cc1` had a negative-log IC50 (pIC50) with HuH-6 [1] of 4.41.

Regarding `Cc1ccc(NC(=O)NS(=O)(=O)c2ccc(C)cc2)cc1`, the pIC50 in the data set on HuH-6 [1] was < 4.30. Same read-out and setting: next, `O=C(NCCCNC(=O)c1ccc(C(F)(F)F)cc1)c1ccc(-c2ccccc2)cc1`: < 4.30.

For `COC(=O)c1ccc(C(=O)NCCNC(=O)c2ccc(C)cc2)cc1`, in the data set on HuH-6 [1], the negative-log IC50 (pIC50) is 4.51. `Cc1ccc(NC(=O)CCCC(=O)Nc2ccc(C)cc2)cc1`: the pIC50 in the data set on HuH-6 [1] is < 4.30. Still for that read-out and setting: next, `COC(=O)c1ccc(NC(=O)CCCCC(=O)Nc2ccc(C(=O)OC)cc2)cc1`: < 4.30. Consider `Cc1ccc(NC(=O)CC(=O)Nc2ccc(C)cc2)cc1`, for which the negative logarithm of the IC50 (pIC50) in the data set with HuH-6 [1] is < 4.30.

For `Cc1ccc(C(=O)NCCNC(=O)c2ccc(C)cc2)cc1`, the pIC50 in the data set with HuH-6 [1] was 4.52. As to `Cc1ccc(NC(=O)Nc2ccc(C)cc2)cc1`, the negative logarithm of the IC50 (pIC50) with HuH-6 [1] was < 4.30. As for `COC(=O)c1ccc(-n2cc(CCCOS(=O)(=O)c3ccc(C)cc3)nn2)cc1`, the pIC50 with HuH-6 [1] is < 4.30. Same read-out and setting: next, `COC(=O)c1ccc(-n2cc(CCCCNC(=O)c3ccc(C)cc3)nn2)cc1`: 4.71; `COC(=O)c1ccc(C(=O)NCCCCNC(=O)c2ccc(C(=O)OC)cc2)cc1`: < 4.30.

With `Cc1ccc(NC(=O)CCCCC(=O)Nc2ccc(C)cc2)cc1`, the pIC50 with HuH-6 [1] is < 4.30. Consider `COc1ccc(CNC(=O)Nc2ccc(C)cc2)cc1`, for which the pIC50 with HuH-6 [1] is < 4.30.

As to `COC(=O)c1ccc(CNC(=O)Nc2ccc(C)cc2)cc1`, the pIC50 in the data set on HuH-6 [1] was < 4.30.

As for `COC(=O)c1ccc(NC(=O)CCC(=O)Nc2ccc(C(=O)OC)cc2)cc1`, the negative logarithm of the IC50 (pIC50) in the data set on HepG2 was 4.62; in data set [2] it was < 4.30; with Huh-7, < 4.30; in the data set on HuH-6 [1], 5.48; in the data set with Hep 3B2, < 4.30. Further, the result with HuH-6 [3] was inactive. Further, the result (with HuH-6 [4]; in [5]; in the data set on HuH-6 [6]; with HuH-6 [7]; in the data set on HuH-6 [8]) was Active. In the case of `COC(=O)c1ccc(C(=O)NCCNC(=O)c2ccc(C(=O)OC)cc2)cc1`, in the data set on HuH-6 [1], the pIC50 is < 4.30. Take `COC(=O)c1ccc(-n2cc(CCCCOS(=O)(=O)c3ccc(C)cc3)nn2)cc1`: in the data set with HuH-6 [1], the pIC50 is < 4.30. Same read-out and setting: with `COC(=O)c1ccc(NC(=O)CCCCC(=O)Nc2ccc(C)cc2)cc1` the figure was < 4.30. Consider `COC(=O)c1ccc(C(=O)NCCCCNC(=O)c2ccc(-c3ccccc3)cc2)cc1`, for which the pIC50 with HuH-6 [1] is < 4.30. `COC(=O)c1ccc(C(=O)NCCCNC(=O)c2ccc(C)cc2)cc1`: the pIC50 with HuH-6 [1] was < 4.30. Still for that read-out and setting: next, `Cc1ccc(CNC(=O)Nc2ccc(C)cc2)cc1`: < 4.30. The same measure, in the same setting: with `Cc1ccc(C(=O)NCCCCNC(=O)c2ccc(-c3ccccc3)cc2)cc1` the figure was < 4.30; with `Cc1ccc(C(=O)NCCCNC(=O)c2ccc(C)cc2)cc1`, < 4.30. In the data set on HuH-6 [1], `COC(=O)c1ccc(NC(=O)CCCC(=O)Nc2ccc(C(=O)OC)cc2)cc1` gave a pIC50 of 4.85.

`Cc1ccc(C(=O)NCCCNC(=O)c2ccc(-c3ccccc3)cc2)cc1`: the pIC50 with HuH-6 [1] is 4.69. Still for that read-out and setting: next, `COC(=O)c1ccc(NC(=O)CC(=O)Nc2ccc(C(=O)OC)cc2)cc1`: < 4.30; `COC(=O)c1ccc(C(=O)NCCCNC(=O)c2ccc(-c3ccccc3)cc2)cc1`: < 4.30. With `COC(=O)c1ccc(-n2cc(CCOS(=O)(=O)c3ccc(C)cc3)nn2)cc1`, the pIC50 in the data set with HuH-6 [1] is < 4.30. As for `Cc1ccc(CNC(=O)NS(=O)(=O)c2ccc(C)cc2)cc1`, the pIC50 in the data set with HuH-6 [1] is < 4.30.
